The record followed here is ChEMBL document CHEMBL2412989, “Antiproliferative activity on human prostate carcinoma cell lines of new peptidomimetics containing the spiroazepinoindolinone scaffold” (Bioorg Med Chem, 2013).

The subject of test [1] is DU-145. As to the kind of experiment: Antiproliferative activity against human DU145 cells assessed as growth inhibition at 10^-9 M after 48 hrs by BrdU-incorporation assay relative to untreated cells. In kind it is functional. To be noted: DU-145, 48 h, read-out: GI. Put shortly:
(§1)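 DU145 prostate carcinoma cells (ATCC) kept in RPMI 1640/5% FBS. 5 × 10^4 cells/well seeded, 24 h at 37 °C, 5% CO2. Medium then replaced by RPMI 1640/5% charcoal-stripped FBS with compound. BrdU added 4 h before end of incubation. Fixed cells probed with Eu-conjugated anti-BrdU (0.5 µg/mL), time-resolved fluorescence read. Cell-free wells used as blank. Mean of ≥3 experiments, 8 replicates each, expressed vs untreated cells.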

For test [2], the system named is DU-145. Briefly: Antiproliferative activity against human DU145 cells assessed as growth inhibition at 10^-6 M after 48 hrs by BrdU-incorporation assay relative to untreated cells. The format is functional. To be noted: DU-145, 48 h, read-out: GI. Put shortly: as §1
The subject of test [3] is DU-145. Briefly: Antiproliferative activity against human DU145 cells assessed as growth inhibition at 10^-9 M after 48 hrs by BrdU-incorporation assay relative to untreated cells in presence of GHS-R1a antagonist D-Lys-GHRP-6. In kind it is functional, cell-based. Put shortly: (§2)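 BrdU-incorporation proliferation assay in DU145 cells. Cells seeded at 5 × 10^4/well, 24 h, then switched to RPMI 1640/5% charcoal-stripped FBS containing compound together with GHS-R1a antagonist D-Lys3-GHRP-6 at 10^-6 M. BrdU pulse 4 h before end. Eu-anti-BrdU time-resolved fluorescence, blank from cell-free wells. Mean of ≥3 experiments in 8 replicates, relative to untreated cells.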

For test [4], the system named is DU-145. Briefly: Antiproliferative activity against human DU145 cells assessed as growth inhibition at 10^-6 M after 48 hrs by BrdU-incorporation assay relative to untreated cells in presence of GHS-R1a antagonist D-Lys-GHRP-6. The format is functional, cell-based. In outline: as §2
In test [5] the target is T1, Growth hormone secretagogue receptor type 1 (Homo sapiens, UniProt Q92847). As to the kind of experiment: Induction of GHS-R1a-mediated ERK1/2 phosphorylation in human DU145 cells at 10^-9 to 10^-6 M after 10 mins by Western blot analysis. Conditions: DU-145. In kind it is cell-based. In outline:
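DU145 cells serum-starved 16 h, then exposed to compound (10^-6 or 10^-9 M) for 10 min. Lysed in T-PER with protease inhibitors, protein by BCA. SDS-PAGE, nitrocellulose transfer, 5% milk/TBST block. Probed overnight at 4 °C with anti-pERK1/2 (1:150) and anti-ERK1/2 (1:1000), then peroxidase secondary 2 h RT. Mean ± SD of three independent experiments, one-way ANOVA.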

Test [6] has as its target T1, Growth hormone secretagogue receptor type 1. Briefly: Induction of GHS-R1a-mediated ERK1/2 phosphorylation in human DU145 cells at 10^-6 M after 10 mins by Western blot analysis in presence of D-Lys-GHRP-6. In kind it is cell-based. To be noted: DU-145. In outline:
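Western blot of ERK1/2 phosphorylation in 16 h serum-starved DU145 cells. Cells pretreated 1 h with 10^-6 M D-Lys3-GHRP-6, then exposed 10 min to compound. pERK1/2 (1:150) and total ERK1/2 (1:1000) antibodies, overnight 4 °C, peroxidase secondary. Mean ± SD, three independent experiments, one-way ANOVA.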
For orientation: In western blotting, separated proteins are transferred to a membrane and probed.

The target is the same in test [7]. As to the kind of experiment: Agonist activity at GHS-R1a (unknown origin).
Test [8] in a line: Agonist activity at GHS-R1a in rat pituitary cells. In kind it is cell-based. Conditions: Pituitary gland cell.

Calls of active or inactive are those of the source. No cut-off for these calls is given here.

T1 sequence (Q92847 whole entry): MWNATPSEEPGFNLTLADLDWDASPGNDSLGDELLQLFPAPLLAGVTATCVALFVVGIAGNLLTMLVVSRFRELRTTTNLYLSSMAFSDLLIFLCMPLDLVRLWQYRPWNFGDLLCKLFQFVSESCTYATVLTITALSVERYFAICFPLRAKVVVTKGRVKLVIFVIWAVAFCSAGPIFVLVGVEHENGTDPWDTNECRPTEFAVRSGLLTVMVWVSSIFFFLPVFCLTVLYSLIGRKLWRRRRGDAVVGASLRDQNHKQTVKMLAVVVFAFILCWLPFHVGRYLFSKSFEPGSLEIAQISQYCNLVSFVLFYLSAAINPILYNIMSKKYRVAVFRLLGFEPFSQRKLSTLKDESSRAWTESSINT

As to `CC(=O)NC(C)(C)C(=O)N[C@@H](Cc1c[nH]c2ccccc12)C(=O)N1CCC[C@@]2(CC1)C(=O)Nc1ccccc12`, the inhibition of growth at 0.001 µM in test [1] was 1.2%. The inhibition of growth at 1 µM in test [2] stood at 2.1%.
Taken in the same sequence, the figures for `CC(C)(N)C(=O)N[C@H](Cc1c[nH]c2ccccc12)C(=O)N1CCC[C@@]2(CC1)C(=O)Nc1ccccc12` were -4.8% and -5.5%.
As for `CC(C)(N)C(=O)N[C@@H](Cc1c[nH]c2ccccc12)C(=O)N1CCC[C@]2(CC1)C(=O)Nc1ccccc12`, the inhibition of growth at 0.001 µM in test [1] was -10%. Moreover, the inhibition of growth at 1 µM in test [2] was -15%.
In the case of `CCCCCCCC(=O)OC[C@H](NC(=O)CNC(=O)[C@@H](N)CCCNC(=N)N)C(=O)N[C@@H](CO)C(=O)N[C@@H](Cc1ccccc1)C(=O)N[C@@H](CC(C)C)C(=O)N[C@@H](CO)C(=O)N1CCC[C@H]1C(=O)N[C@@H](CCC(=O)O)C(=O)N[C@@H](Cc1cnc[nH]1)C(=O)N[C@@H](CCC(N)=O)C(=O)N[C@@H](CCCCN)C(=O)N[C@@H](C)C(=O)N[C@@H](CCC(N)=O)C(=O)N[C@@H](CCC(N)=O)C(=O)N[C@@H](CCCNC(=N)N)C(=O)N[C@@H](CCCCN)C(=O)N[C@@H](CCC(=O)O)C(=O)N[C@@H](CO)C(=O)N[C@@H](CCCCN)C(=O)N[C@@H](CCCCN)C(=O)N1CCC[C@H]1C(=O)N1CCC[C@H]1C(=O)N[C@@H](C)C(=O)N[C@@H](CCCCN)C(=O)N[C@@H](CC(C)C)C(=O)N[C@@H](CCC(N)=O)C(=O)N1CCC[C@H]1C(=O)O` [GHRELIN], the “growth inhibition (GI)” value in test [3] and in test [4] was “inactive” each time. The inhibition of growth at 0.001 µM in test [1] was -38%. The outcome in test [5] was Active. For the same compound, in test [2], the inhibition of growth at 1 µM was -25%.
In the case of `CC(C)(N)C(=O)N[C@@H](Cc1c[nH]c2ccccc12)C(=O)N1CCC[C@@]2(CC1)C(=O)Nc1ccccc12`, the “growth inhibition (GI)” value in test [3] and in test [4] was “inactive” each time. The inhibition of growth at 0.001 µM in test [1] is -20%. For the same compound, the outcome in test [6] was inactive. The result in test [5] was Active. Moreover, the inhibition of growth at 1 µM in test [2] is -27%.
Regarding `CC(C)(N)C(=O)N[C@H](Cc1c[nH]c2ccccc12)C(=O)N1CCC[C@]2(CC1)C(=O)Nc1ccccc12`, in test [1], the inhibition of growth at 0.001 µM was -2.4%. In test [2], the inhibition of growth at 1 µM turned out to be 9.7%.
In general, EC50 refers to the concentration that produces a half-maximal response. With `CC(C)(N)C(=O)N[C@H](Cc1c[nH]c2ccccc12)C(=O)N1CCC2(CC1)C[C@H](O)c1ccccc12`, in test [7], it took 600 pM to reach a half-maximal effect (EC50).
As for `CC(C)(N)C(=O)N[C@H](COCc1ccccc1)C(=O)N1CCC2(CC1)CN(S(C)(=O)=O)c1ccccc12` [IBUTAMOREN], in test [8], the EC50 turned out to be 1300 pM.
